In PubChem BioAssay AID504818 (Southern Research Specialized Biocontainment Screening …, 2011) one finds CC50 and viability data, which are given here for 26 compounds.

Molecules are shown by their SMILES. Several values for one entry are separate records, joined by “and”; a condition that tells them apart may be missing. Equal entries are not always repeated. Activity calls are given as the source filed them.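 Rule for the calls: active = any dose giving under 70% viability, per first replicate; inactive = the rest.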

Assay [1] deals with HEp-2 viability, ATP luminescence. Description: viability loss in HEp-2 cells – cell-based, synthesized compounds, set 8, cytotoxicity control for RSV inhibitor project, SAR follow-up (AID 504818). In outline:
(§1)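 Material: uninfected HEp-2 human cells, ATP-based viability; Amount: 10,595 HEp-2 cells per well; Timing: 6 d compound exposure, 37 °C; Dosing: 8-point twofold dilution series, 0.39–50 µM final, 0.5% DMSO; Signal: ATP luminescence (CellTiter-Glo); Replication: each concentration tested in triplicate; Benchmarks: cell-only wells as 100% reference; Buffer or medium: DMEM/F12 with HI-FBS.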

Assay in assay [2]: as above
The settings on record: HEp-2 viability, ATP luminescence; at 50 µM (top of the series). The procedure, abridged: as §1

In the case of `Cc1cccc(NC(=O)[C@@H]2CCCN2S(=O)(=O)c2cccc3cccnc23)c1C`, in assay [1], the CC50 is 49.5 µM.

Take `Cc1ccc(Cl)cc1NC(=O)[C@@H]1CCCN1S(=O)(=O)c1cccc2cccnc12`: the CC50 in assay [1] is 9.25 µM.

For the compound `Cc1ccc(NC(=O)C2CCCN2S(=O)(=O)c2cccc3ccccc23)c(C)c1` (stereo unspecified), the cytotoxic concentration (CC50) in assay [1] was 18.4 µM.

Turning to `Cc1ccc(C(C)(C)C)cc1NC(=O)[C@@H]1CCCN1S(=O)(=O)c1cccc2cccnc12`, in assay [1], the CC50 was 6.2 µM.

On to `Cc1ccc(NC(=O)C2CCCN2S(C)(=O)=O)c(C)c1` (stereo unspecified), for which the viability in assay [2] was 96.3% (inactive).

In the case of `COCCCNC(=O)c1ccc(Cn2c(=O)c3ccccc3n(Cc3cc(C)on3)c2=O)cc1`, the CC50 in assay [1] was 7 µM.

With `Cc1cccc(NC(=O)[C@@H]2CCCN2S(=O)(=O)c2cccc3cccnc23)c1`, the CC50 in assay [1] was 20.8 µM.

With `O=C(Nc1ccccc1)[C@@H]1CCCN1S(=O)(=O)c1cccc2cccnc12`, the CC50 in assay [1] is 38.4 µM.

On to `Cc1ccc(C(C)C)cc1NC(=O)[C@@H]1CCCN1S(=O)(=O)c1cccc2cccnc12`, for which the half-maximal cytotoxic concentration (CC50) in assay [1] was 10.6 µM.

In the case of `COCCCNC(=O)c1ccc(Cn2c(=O)c3ccccc3n(C)c2=O)cc1`, the 50% cytotoxic concentration (CC50) in assay [1] is 15 µM.

For `CCCn1c(=O)n(Cc2ccc(C(=O)NCCCOC)cc2)c(=O)c2ccccc21`, in assay [1], the CC50 is 22.8 µM.

Take `Cc1ccc(NC(=O)C2CCCN2S(=O)(=O)c2cccc3cccnc23)c(C)c1` (stereo unspecified): the CC50 in assay [1] is 33.4 µM.

Regarding `Cc1ccc(Cn2c(=O)n(Cc3ccc(C(=O)NC(C)(C)C)cc3)c(=O)c3ccccc32)cc1`, the CC50 in assay [1] is 10.2 µM.

For the compound `CC(C)c1ccccc1NC(=O)[C@@H]1CCCN1S(=O)(=O)c1cccc2cccnc12`, the CC50 in assay [1] was 30.1 µM.

On to `COCCCNC(=O)c1ccc(Cn2c(=O)c3ccc(Br)cc3n(Cc3ccc(C)cc3)c2=O)cc1`, for which the CC50 in assay [1] is 39 µM.

For `Cc1ccc(NC(=O)[C@H]2CCCN2S(=O)(=O)c2cccc3cccnc23)c(C)c1`, the CC50 in assay [1] was 40.9 µM.

Turning to `Cc1ccc(C)c(NC(=O)[C@@H]2CCCN2S(=O)(=O)c2cccc3cccnc23)c1`, the CC50 in assay [1] was 36.2 µM and 32.9 µM.

Regarding `Cc1ccc(NC(=O)[C@@H]2CCCN2S(=O)(=O)c2cccc3cccnc23)cc1`, the half-maximal cytotoxic concentration (CC50) in assay [1] was 33.1 µM.

Take `Cc1ccc(NC(=O)C(C)NS(=O)(=O)c2cccc3cccnc23)c(C)c1` (stereo unspecified): the viability in assay [2] is 77.7% (inactive).

Regarding `Cc1ccc(C(F)(F)F)cc1NC(=O)[C@@H]1CCCN1S(=O)(=O)c1cccc2cccnc12`, the CC50 in assay [1] was 3.7 µM.

Turning to `Cc1ncccc1NC(=O)[C@@H]1CCCN1S(=O)(=O)c1cccc2cccnc12`, the viability in assay [2] is 72.6% (inactive).

Consider `Cc1ccc(NC(=O)[C@@H]2CCCN2S(=O)(=O)c2cccc3cccnc23)c(C)c1`, for which the CC50 in assay [1] is 33 µM.

Regarding `COc1ccc(C)cc1NC(=O)[C@@H]1CCCN1S(=O)(=O)c1cccc2cccnc12`, the viability in assay [2] is 82% (inactive).

Consider `Cc1ccc(Cl)c(NC(=O)[C@@H]2CCCN2S(=O)(=O)c2cccc3cccnc23)c1`, for which, in assay [1], the 50% cytotoxic concentration (CC50) was 13.6 µM.

With `Cc1cc(C)cc(NC(=O)[C@@H]2CCCN2S(=O)(=O)c2cccc3cccnc23)c1`, in assay [1], the CC50 is 32.2 µM.

With `Cc1ccc(F)cc1NC(=O)[C@@H]1CCCN1S(=O)(=O)c1cccc2cccnc12`, the CC50 in assay [1] was 22.5 µM.
